Measurements from different studies.
Each line is one published result; the experiments were not run side by side.
Target: Death-associated protein kinase 2 (DAPK2, Homo sapiens, UniProt Q9UIK4)

SMILES	effect on	method	concentration	remaining binding [%]
CN(CCCC(F)(F)F)c1nccc(-c2cnn3ncccc23)n1	binding		1 µM	97
C[C@@H](c1ccc(-n2cnc3c(N)ncnc32)cc1)N1CCc2nn(C)c(Cc3ccccc3)c2C1=O	binding	competition with immobilised ligand	0.1 µM	100
C=CC(=O)N1CCC(C(=O)NCC(=O)N2CCN(c3nc(-c4cnc(N)nc4C(F)F)nc(N4CCOCC4)n3)CC2)CC1	binding	competition with immobilised ligand	1 µM	95
CN(C)c1ncc(F)c(-c2cnn3ncccc23)n1	binding		1 µM	69
CN(C)C(=O)Cn1cc(-c2nc(C3(c4ccc(-c5cnc(N)nc5)cc4)CC3)no2)cn1	cell-free assay	competition with immobilised ligand	1 µM	86
c1cnn2ncc(-c3ccnc(N4CCC45COC5)n3)c2c1	binding		1 µM	70
O=C(Nc1c[nH]nc1C(=O)NC1CCNCC1)c1cc(F)cc(F)c1	binding	competition with immobilised ligand	1 µM	100
Cn1nc(C(F)(F)F)cc1-c1cnc(N2CCc3cc(S(=O)(=O)Nc4c(F)cc(Cl)cc4F)cc(N4CCCC4=O)c32)nc1	cell-free assay	competition with immobilised ligand	1 µM	94
CN(c1nccc(-c2cnn3ncccc23)n1)C1CC1	binding		1 µM	76
Cc1noc([C@H]2C[C@@H](c3ccc(C(F)(F)F)cc3)CN(C(=O)N3CCS(=O)(=O)C3)C2)n1	cell-free assay	competition with immobilised ligand	1 µM	100
COc1ccnn2ncc(-c3ccnc(N(C)C)n3)c12	binding		1 µM	91
CN(c1ccnc(CNc2nc(Nc3ccc4c(c3)CC(=O)N4)ncc2C(F)(F)F)n1)S(C)(=O)=O	cell-free assay	competition with immobilised ligand	1 µM	58
O=C(NCCCN1CCOCC1)c1ccc(Nc2ncc(Cl)c(-c3ccc(Cl)s3)n2)cc1	binding	competition with immobilised ligand	1 µM	38
CCS(=O)(=O)c1cc2cc(C[C@](O)(CC(C)(C)c3ccc(F)cc3C(N)=O)C(F)(F)F)[nH]c2cn1	cell-free assay	competition with immobilised ligand	1 µM	90
C[C@@H]1CCN(c2nccc(-c3cnn4ncccc34)n2)C1	binding		1 µM	85
O=C(NCCCN1CCOCC1)c1ccc(Nc2nccc(-c3cc4ccccc4s3)n2)cc1	binding	competition with immobilised ligand	1 µM	18
Nc1ncc2c(n1)-c1c([nH]c3ccc(C#CC4CC4)cc13)CCCC2	binding	competition with immobilised ligand	1 µM	100
O=C(c1ccc(Nc2ncc(Cl)c(-c3ccc(Cl)s3)n2)cc1)N1CCC(N2CCCC2)CC1	binding	competition with immobilised ligand	1 µM	29
C[C@H](NC(=O)c1cnc2n1[C@](C)(Cc1ccc(C#N)cc1)C(=O)N2c1cc(Cl)c(F)c(Cl)c1)C(=O)NC1(c2ccccn2)CC1	cell-free assay	competition with immobilised ligand	1 µM	100
CNC(=O)[C@@H]1CC[C@@H](n2c(-c3ccc4cnccc4c3)nc3ccc(C(=O)NCc4cccc(C(N)=O)c4)cc32)C1	binding	competition with immobilised ligand	1 µM	100
CC1CCCN1c1nccc(-c2cnn3ncccc23)n1 (stereo not shown)	binding		1 µM	86
Nc1c(C(=O)NCc2ccc(C(=O)NCCCC3CCCCC3)cc2)cnn1-c1ccccc1	cell-free assay	competition with immobilised ligand	0.1 µM	100
